Test results: ChEMBL document CHEMBL2163285, “Chrolactomycins from the actinomycete actinospica” (2012)
Converted amounts (≈) assume the structure as drawn.

What was measured:
Type in all cases: functional
[1] = tested on: Bacillus subtilis; test: Antimicrobial activity against Bacillus subtilis 168 assessed as growth inhibition after 20 to 24 hrs by broth microdilution method
Summary of the method: (§1)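 CLSI broth microdilution in Mueller Hinton broth supplemented with 20 mg/L CaCl2 and 10 mg/L MgCl2. Cells from frozen stocks were seeded at 5 × 10^5 cfu/mL and incubated at 37 °C, then read after 20−24 h. The MIC is the lowest concentration giving complete suppression of visible growth.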

[2] = tested on: Micrococcus luteus; test: Antimicrobial activity against Micrococcus luteus 108 assessed as growth inhibition after 20 to 24 hrs by broth microdilution method; summary of the method: as §1
[3] = tested on: Staphylococcus aureus; test: Antimicrobial activity against Staphylococcus aureus ATCC 6538P assessed as growth inhibition after 20 to 24 hrs by broth microdilution method; summary of the method: as §1
[4] = tested on: Streptococcus pyogenes; test: Antimicrobial activity against Streptococcus pyogenes 49 assessed as growth inhibition after 20 to 24 hrs by broth microdilution method
Summary of the method: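 Streptococcus pyogenes was grown in Todd Hewitt broth and tested by CLSI broth microdilution. The MIC is the lowest concentration causing complete suppression of visible growth.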

[5] = tested on: Staphylococcus aureus; test: Antimicrobial activity against Staphylococcus aureus ATCC 29213 assessed as growth inhibition after 20 to 24 hrs by broth microdilution method; summary of the method: as §1

`CN[C@H](CC(C)C)C(=O)N[C@H]1C(=O)N[C@@H](CC(N)=O)C(=O)N[C@H]2C(=O)N[C@H]3C(=O)N[C@H](C(=O)N[C@H](C(=O)O)c4cc(O)cc(O)c4-c4cc3ccc4O)[C@H](O)c3ccc(c(Cl)c3)Oc3cc2cc(c3O[C@@H]2O[C@H](CO)[C@@H](O)[C@H](O)[C@H]2O[C@H]2C[C@](C)(N)[C@H](O)[C@H](C)O2)Oc2ccc(cc2Cl)[C@H]1O` [VANCOMYCIN] gave an MIC [1] of 0.25 µg/mL (≈ 0.173 µM) and an MIC [2] of 0.125 µg/mL (≈ 0.0863 µM).

For `C=C1C(=O)[C@]2(OC)C(=O)O[C@@]34C[C@H](C)C(C(=O)O)=C[C@@H]3CCC[C@@H](C)C[C@@H](C)[C@H]1O[C@H]24` (relative stereo), the MIC [1] was 8 µg/mL (≈ 18.5 µM), the MIC [3] was 2 µg/mL (≈ 4.62 µM) and the MIC [4] was 16 µg/mL (≈ 37 µM). It also gave an MIC [5] of 2 µg/mL (≈ 4.62 µM) and an MIC [2] of 8 µg/mL (≈ 18.5 µM).

`C=C1C(=O)[C@]2(OC)C(=O)O[C@@]34C[C@H](C)C(C(=O)O)=C[C@@H]3CCC[C@@H](C)[C@H](O)[C@@H](C)[C@H]1O[C@H]24` (relative stereo) gave an MIC [1] of 128 µg/mL (≈ 285 µM), an MIC [3] of 32 µg/mL (≈ 71.3 µM) and an MIC [4] of 8 µg/mL (≈ 17.8 µM). It also gave an MIC [5] of 64 µg/mL (≈ 143 µM) and an MIC [2] of 8 µg/mL (≈ 17.8 µM).
